From PubChem BioAssay AID504392 (Broad Institute, 2011)
The source made the active and inactive calls.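 How the source made its calls: active means fitted curve rising past 10% caspase activation at or below the top valid dose; inactive means activity opposite to the expected rise, or the rest.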

Test: apoptosis induction in mouse embryonic fibroblasts – cell-based, wild-type MEF, caspase luminescence, dry powder, set 2, counter-screen for Bcl2-A1 inhibitor project, dose response (AID 504392)
Conditions: CaspaseGlo luminescence, 3 h; series mostly up to 35 µM
In short: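 Material: unprimed wild-type MEF cells; amount: 2500 cells per well; read-out basis: caspase activation; doses: pin-transferred compound; medium: RPMI-1640 growth medium with 10% FBS; timing: 3 h compound at 37 °C, 1 h reagent at RT; signal: CaspaseGlo luminescence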

Compound	outcome
Cc1ccc(Sc2c([N+](=O)[O-])c(=O)oc3ccccc23)cc1	inactive
O=C(Oc1cccc(/C=N/Nc2nc(Nc3ccccc3)nc(N3CCOCC3)n2)c1)c1ccco1	inactive
Cc1ccc(Sc2c([N+](=O)[O-])cnc3ccccc23)cc1	inactive
Cn1c(=O)c([N+](=O)[O-])c(-n2cnc3ccccc32)c2ccccc21	inactive
Cc1ccc(Sc2cc(=O)n(C)c3ccccc23)cc1	inactive
Cn1c(=O)c([N+](=O)[O-])c(Oc2ccccc2)c2ccccc21	inactive
CN1C(=O)C(C)(C)N(Cc2ccccc2)c2ccccc21	inactive
Cc1ccc(Sc2c([N+](=O)[O-])c(=O)n(C)c3ccccc23)cc1	inactive
O=[N+]([O-])c1cnc2ccccc2c1Sc1ccccc1	inactive
Cc1ccc(Nc2c([N+](=O)[O-])c(=O)oc3ccccc23)cc1	inactive
Cn1c(=O)c([N+](=O)[O-])c(Nc2ccc(Cl)cc2)c2ccccc21	inactive
O=c1oc2ccccc2c(N2CCCCC2)c1[N+](=O)[O-]	inactive
O=c1oc2ccccc2c(Cl)c1[N+](=O)[O-]	inactive
Cn1c(=O)c([N+](=O)[O-])c(Cl)c2ccccc21	inactive
CCOC(=O)N1CCN(c2c([N+](=O)[O-])c(=O)n(C)c3ccccc23)CC1	inactive
CCSc1c([N+](=O)[O-])c(=O)oc2ccccc12	inactive
Cc1ccc(Nc2c([N+](=O)[O-])c(=O)n(C)c3ccccc23)cc1	inactive
CCOCCCNc1c([N+](=O)[O-])c(=O)n(C)c2ccccc12	inactive
O=c1oc2ccccc2c(Nc2cc(Cl)cc(Cl)c2)c1[N+](=O)[O-]	inactive
O=c1oc2ccccc2c(Sc2ccccc2)c1[N+](=O)[O-]	inactive
